This passage reports viability and IC50 results from ChEMBL document CHEMBL1147926, “Synthetic chalcones, flavanones, and flavones as antitumoral agents: biological evaluation and structure-activity relationships” (Bioorg Med Chem, 2007).

The test system of experiment [1] is TK-10. Nature of the experiment: Cytotoxicity against human TK10 cells in aerobic condition assessed as survival at 100 uM by sulforhodamine assay. The note with it: read-out: Activity. The class given is functional. An outline of the steps:
(§1)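 Cells kept in RPMI with L-glutamine, penicillin/streptomycin, non-essential amino acids (1% each) and 10% FBS, 37 °C, 5% CO2, 48 h; compound added from 1 mM stock in 10% DMSO to final 100 µM, 24 h exposure. TCA fixation 1 h at 4 °C, sulforhodamine B staining, Tris pH 10.0, A540. Survival = (T/C)×100 versus solvent control; duplicates, two repetitions averaged.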

Experiment [2] concerns MCF7. Nature of the experiment: Cytotoxicity against human MCF7 cells […] in aerobic condition assessed as survival at 100 uM by sulforhodamine assay. The class given is functional. The note with it: read-out: Activity. In outline: as §1
The test system of experiment [3] is HT-29. Description: Cytotoxicity against human HT29 cells ATCC HTB38 in aerobic condition assessed as survival at 100 uM by sulforhodamine assay. It counts as functional. Conditions: read-out: Activity. An outline of the steps: as §1
A short description of experiment [4]: Growth inhibition of HK2 cells by sulforhodamine assay. The class given is cell-based. Conditions: Homo sapiens, HK-2.
Experiment [5] has as its system TK-10. Nature of the experiment: Growth inhibition of TK10 cells by sulforhodamine assay. Conditions: Homo sapiens. The class given is functional, cell-based. In outline:
(§2)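 Cells grown in supplemented RPMI with 10% FBS at 37 °C, 5% CO2, 48 h, then exposed to increasing compound concentrations (1 mM stocks in 10% DMSO) for 24 h. Sulforhodamine B read-out after TCA fixation at A540. IC50 is the concentration halving absorbance relative to solvent control. Duplicates, at least two repetitions, means reported.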

The test system of experiment [6] is HT-29. Nature of the experiment: Growth inhibition of HT29 cells by sulforhodamine assay. It counts as functional, cell-based. The note with it: Homo sapiens. In outline: as §2
In experiment [7] the test system is MCF7. Nature of the experiment: Growth inhibition of MCF7 cells by sulforhodamine assay. The class given is functional, cell-based. The note with it: Homo sapiens. In outline:
as §2

`CC(=O)Nc1ccc(/C=C/C(=O)c2ccccc2O)cc1`: the figures for the viability at 100 µM in the experiment with TK-10 [1], with MCF7 [2] and with HT-29 [3] were 89%, 79% and 87%, respectively.
For `COc1ccc(/C=C/C(=O)c2ccccc2O)cc1OCc1ccccc1`, the viability at 100 µM with TK-10 [1], in the experiment on MCF7 [2] and in the experiment with HT-29 [3] was 100% in each case.
In the case of `O=C(/C=C/c1ccccc1Br)c1ccccc1O`, the viability at 100 µM was determined as 3% in the experiment with TK-10 [1], 100% in the experiment on MCF7 [2] and 0% in the experiment on HT-29 [3].
The matching figures for `COc1ccc(OC)c(/C=C/C(=O)c2ccccc2O)c1`: 56%, 45% and 92%.
In the case of `COc1ccc(/C=C/C(=O)c2ccccc2O)cc1`, the viability at 100 µM amounted to 4% in the experiment with TK-10 [1], 10% in the experiment with MCF7 [2] and 97% in the experiment with HT-29 [3]. In addition, the IC50 in experiment [4] came out at 23.7 µM; with TK-10 [5], 67 µM.
Turning to `CCCCCCCCCOc1ccc(/C=C/C(=O)c2ccccc2O)cc1`, the viability at 100 µM in the experiment on TK-10 [1] came out at 77%; with MCF7 [2], 86%; in the experiment on HT-29 [3], 98%.
As to `COc1ccc(C2CC(=O)c3ccccc3O2)cc1` (configuration not stated), the results for the viability at 100 µM in the experiment with TK-10 [1], with MCF7 [2] and in the experiment with HT-29 [3] were 36%, 2% and 100%, respectively.
In the same order, the values of `O=C1CC(c2ccccc2Br)Oc2ccccc21` (configuration not stated) are 54%, 12% and 44%.
Turning to `O=C(/C=C/c1ccc2c(c1)OCO2)c1ccccc1O`, the figures for the viability at 100 µM in the experiment with TK-10 [1], in the experiment on MCF7 [2] and in the experiment with HT-29 [3] were 50%, 79% and 69%, respectively. In experiment [4], this molecule gave an IC50 of 11.6 µM.
Take `O=C1CC(c2ccc3c(c2)OCO3)Oc2ccccc21` (configuration not stated): the viability at 100 µM in the experiment with TK-10 [1], with MCF7 [2] and with HT-29 [3] was 100% throughout.
For `O=C(/C=C/c1ccc(Cl)cc1)c1ccccc1O`, the results for the viability at 100 µM in the experiment with TK-10 [1], in the experiment with MCF7 [2] and with HT-29 [3] were 3%, 41% and 25%, respectively. Besides, 45 µM corresponded to half-maximal inhibition in the experiment on HT-29 [6] (IC50).
As to `CC(=O)Nc1ccc(/C=C/C(=O)c2ccccc2)cc1`, the viability at 100 µM came out at 5% with TK-10 [1], 24% with MCF7 [2] and 3% with HT-29 [3].
In the same order, the values of `CSc1ccc(/C=C/C(=O)c2ccccc2O)cc1` are 91%, 75% and 76%.
`CSc1ccc(C(O)CC(=O)c2ccccc2O)cc1` (configuration not stated): the viability at 100 µM in the experiment with TK-10 [1] was found to be 100%; in the experiment with MCF7 [2], 90%; in the experiment on HT-29 [3], 100%.
On to `O=c1cc(-c2ccccc2Br)oc2ccccc12`, for which the viability at 100 µM with TK-10 [1] was determined as 69%; in the experiment with MCF7 [2] it was 36%; in the experiment with HT-29 [3], 61%.
For `COc1cc(/C=C/C(=O)c2ccccc2O)ccc1OCc1ccccc1`, the values for the viability at 100 µM with TK-10 [1], with MCF7 [2] and in the experiment on HT-29 [3] were 90%, 97% and 100%, respectively.
Take `O=C(/C=C/c1ccc(OCc2ccccc2)cc1)c1ccc(OCc2ccccc2)cc1O`: the viability at 100 µM stood at 92% with TK-10 [1], 100% in the experiment with MCF7 [2] and 100% with HT-29 [3].
Turning to `O=C1CC(c2ccc(OCc3ccccc3)cc2)Oc2ccccc21` (configuration not stated), the viability at 100 µM in the experiment on TK-10 [1] came out at 78%; with MCF7 [2] it was 76%; in the experiment on HT-29 [3], 69%.
On to `O=C(CCc1ccc(OCc2ccccc2)cc1)c1ccccc1O`, for which the viability at 100 µM in the experiment on TK-10 [1] was 95%; with MCF7 [2], 89%; in the experiment with HT-29 [3], 100%.
The matching figures for `O=C(/C=C/c1ccc(OCc2ccccc2)cc1)c1ccccc1O`: 64%, 56% and 59%.
With `O=C1CC(c2ccccc2)Oc2ccccc21` (configuration not stated) [FLAVANONE], the viability at 100 µM in the experiment on TK-10 [1] stood at 79%; in the experiment on MCF7 [2], 54%; in the experiment with HT-29 [3], 69%.
Take `O=C(/C=C/c1ccccc1Br)c1ccc(OCc2ccccc2)cc1O`: the results for the viability at 100 µM with TK-10 [1], with MCF7 [2] and in the experiment with HT-29 [3] were 65%, 74% and 80%, respectively.
In the same order, the values of `O=C1CC(c2ccc(Br)cc2)Oc2ccccc21` (configuration not stated) are 16%, 26% and 61%.
As for `O=c1cc(-c2ccc(Br)cc2)oc2ccccc12`, the figures for the viability at 100 µM with TK-10 [1], in the experiment on MCF7 [2] and in the experiment with HT-29 [3] were 94%, 73% and 100%, respectively. Also, the 50% inhibitory concentration (IC50) in experiment [4] was 48 µM.
Consider `Nc1ccc(/C=C/C(=O)c2ccccc2O)cc1`, for which the viability at 100 µM in the experiment on TK-10 [1] was found to be 91%; in the experiment with MCF7 [2], 43%; in the experiment on HT-29 [3] it was 98%.
On to `CSc1ccc(/C=C/C(=O)c2ccccc2)cc1`, for which the viability at 100 µM with TK-10 [1] came to 0%; in the experiment on MCF7 [2], 47%; in the experiment with HT-29 [3], 46%.
Turning to `COc1ccc(/C=C/C(=O)c2ccccc2O)cc1I`, the viability at 100 µM in the experiment on TK-10 [1] is 41%; in the experiment on MCF7 [2], 96%; with HT-29 [3] it was 92%.
As for `O=C(/C=C/c1ccccc1)c1ccc(OCc2ccccc2)cc1O`, the viability at 100 µM with TK-10 [1] turned out to be 72%; with MCF7 [2] it was 74%; with HT-29 [3], 99%.
Take `O=C(/C=C/c1ccc(OCc2ccccc2)c(I)c1)c1ccccc1O`: the viability at 100 µM with TK-10 [1] is 78%; in the experiment with MCF7 [2], 81%; in the experiment with HT-29 [3] it was 100%.
The matching figures for `O=C(/C=C/c1ccccc1Br)c1ccccc1`: 2%, 32% and 26%.
Regarding `CCCCCCOc1ccc(/C=C/C(=O)c2ccccc2O)cc1`, the viability at 100 µM stood at 62% in the experiment with TK-10 [1], 76% in the experiment with MCF7 [2] and 97% in the experiment on HT-29 [3].
As to `O=C(/C=C/C=C/c1ccccc1)c1ccccc1O`, the viability at 100 µM in the experiment with TK-10 [1] was found to be 100%; in the experiment on MCF7 [2], 84%.
Regarding `O=C(/C=C/c1ccc(O)cc1)c1ccccc1O`, the viability at 100 µM in the experiment on TK-10 [1] came to 5%; in the experiment with MCF7 [2], 3%; in the experiment with HT-29 [3], 9%.
The matching figures for `O=C(/C=C/c1ccc(Cl)cc1)c1ccccc1` [4-CHLORO CHALCONE]: 2%, 56% and 9%.
In the same order, the values of `O=C(/C=C/c1ccc([N+](=O)[O-])cc1)c1ccccc1O` are 34%, 43% and 94%.
In the same order, the values of `CCCCOc1ccc(/C=C/C(=O)c2ccc(OCCCC)cc2O)cc1` are 79%, 81% and 99%.
In the case of `O=C(/C=C/c1ccco1)c1ccccc1O`, the results for the viability at 100 µM in the experiment on TK-10 [1], with MCF7 [2] and with HT-29 [3] were 48%, 60% and 40%, respectively.
On to `O=C(/C=C/c1ccc(Br)cc1)c1ccccc1O`, for which the viability at 100 µM with TK-10 [1] amounted to 60%; with MCF7 [2], 43%; with HT-29 [3] it was 71%. For the same molecule, the IC50 in experiment [4] is 33.8 µM.
For the molecule `O=C(/C=C/c1ccc(Br)cc1)c1ccccc1`, the viability at 100 µM stood at 90% with TK-10 [1], 44% in the experiment on MCF7 [2] and 28% in the experiment with HT-29 [3].
As for `COc1cc(O)c(C(=O)/C=C/c2ccccc2Br)c(OC)c1`, the viability at 100 µM in the experiment on TK-10 [1] turned out to be 53%; in the experiment on MCF7 [2] it was 82%; in the experiment with HT-29 [3] it was 87%.
Consider `O=c1cc(-c2ccc(Cl)cc2)oc2ccccc12`, for which the viability at 100 µM came out at 74% in the experiment with TK-10 [1], 100% in the experiment with MCF7 [2] and 100% in the experiment on HT-29 [3].
With `COc1cc(O)c(C(=O)/C=C/c2ccc(OC)c(OC)c2)c(OC)c1`, the viability at 100 µM in the experiment on TK-10 [1] turned out to be 100%; in the experiment on MCF7 [2], 89%.
With `COc1ccc(C2CC(=O)c3ccccc3O2)cc1OC` (configuration not stated), the figures for the viability at 100 µM in the experiment on TK-10 [1], in the experiment on MCF7 [2] and with HT-29 [3] were 69%, 81% and 68%, respectively.
On to `COc1ccc(/C=C/C(=O)c2ccccc2O)cc1OC`, for which the viability at 100 µM in the experiment on TK-10 [1] came to 2%; with MCF7 [2], 1%; with HT-29 [3], 70%. In addition, the results for the 50% inhibitory concentration (IC50) in the experiment on MCF7 [7] and in the experiment with TK-10 [5] were 95 µM and 90 µM, respectively.
Take `O=C(/C=C/c1ccccc1[N+](=O)[O-])c1ccccc1O`: the viability at 100 µM with TK-10 [1], with MCF7 [2] and in the experiment on HT-29 [3] was 100% each time.
In the case of `COc1ccc(-c2cc(=O)c3ccccc3o2)cc1` [4'-METHOXYFLAVONE], the viability at 100 µM in the experiment on TK-10 [1] is 82%; in the experiment with MCF7 [2], 100%; with HT-29 [3], 100%.
Take `O=c1cc(-c2ccccc2)oc2ccccc12` [FLAVONE]: the viability at 100 µM was determined as 87% with TK-10 [1], 57% in the experiment with MCF7 [2] and 90% in the experiment with HT-29 [3].
On to `CN(C)c1ccc(/C=C/C(=O)c2ccccc2O)cc1`, for which the viability at 100 µM in the experiment on TK-10 [1] was 76%; in the experiment with MCF7 [2], 87%; with HT-29 [3] it was 65%.
Take `COc1ccc(/C=C/C(=O)c2c(O)cc(OC)cc2OC)cc1` [FLAVOKAWAIN A]: the viability at 100 µM in the experiment on TK-10 [1] is 71%; with MCF7 [2], 60%.

For orientation: IC50 means the concentration needed to halve the response being measured.
